Measured values gathered from unrelated publications.
Target: Tyrosine-protein kinase SYK (SYK, Homo sapiens, UniProt P43405)

For `Cn1cc(Cl)c2c(Oc3c(F)cc(Nc4cc(Cl)nc(N)n4)cc3F)ccnc21`, the remaining binding was 100% (cell-free assay; competition with immobilised ligand; 0.1 µM).
The inhibition of `O=C(CSc1nc2nccnc2c(=O)n1CCc1ccccc1)Nc1nccs1` is reported as 7% (enzyme activity; inhibitor; 10 µM).
`CN1CC(Oc2cnc(C#N)cc2-c2ccn3nc(NC(=O)C4CC4)cc3c2)C1` has an inhibition of 1% (enzyme activity; inhibitor; 1 µM).
The remaining signal of `COc1ccc(COc2ccc(Cc3cnc(N)nc3N)cc2OC)cc1` is reported as 89% (cell-free assay; 0.5 µM).
`CCS(=O)(=O)c1cc2cc(C[C@](O)(CC(C)(C)c3ccc(F)cc3C(N)=O)C(F)(F)F)[nH]c2cn1` has a remaining binding of 100% (cell-free assay; competition with immobilised ligand; 1 µM).
`Cc1ccc(C(=O)Nc2ccc(CN3CCN(C)CC3)c(C(F)(F)F)c2)cc1C#Cc1cnc2cccnn12` has a remaining activity of 99% (enzyme activity; inhibitor; 23.5 nM).
With `CC(=O)N1CCC(c2ccc(C(=O)NC3=NCCN3)cc2C(F)(F)F)CC1` the remaining binding was 100% (cell-free assay; competition with immobilised ligand; 1 µM).
With `COc1cc(Nc2cnc(C#N)c(O[C@H](C)CN(C)C)n2)ncc1-c1cnn(C)c1` the remaining activity was 63% (enzyme activity; inhibitor; radiometric; 10 µM).
The inhibition of `Cc1ccc(Nc2nccc(N(C)c3ccc4c(C)n(C)nc4c3)n2)cc1S(N)(=O)=O` is reported as 21% (enzyme activity; inhibitor; 0.3 µM).
`CC(C)(O)[C@H]1CC[C@H](Nc2ccc3ncc(-c4cccc(C(F)(F)F)c4)n3n2)CC1` has a remaining activity of 72.3% (enzyme activity; inhibitor; 1 µM).
`COc1cc(/C=C/C(=O)CC(=O)/C=C/c2ccc(O)c(OC)c2)ccc1O` gave an activity vs control of 92% (enzyme activity; inhibitor; 1 µM).
The inhibition of `COc1cc2ncnc(Nc3ccc(Oc4ccccc4)cc3C)c2cc1OC` is reported as 1% (enzyme activity; inhibitor; 1 µM).
With `CCCOc1ccc([C@H]2[C@H](C(=O)O)[C@@H](c3ccc4c(c3)OCO4)CN2CC(=O)Nc2c(CC)cccc2CC)cc1` the remaining binding was 100% (cell-free assay; competition with immobilised ligand; 1 µM).
For `CC/C(=N\NC(=O)NCc1cccc(O)c1)c1ccc(O)c(C)c1O`, the inhibition was 3.3% (enzyme activity; inhibitor; 0.1 µM).
The remaining binding of `Nc1cnc(N2CCc3cc(S(=O)(=O)Nc4c(F)cc(Cl)cc4F)cc(N4CCCC4=O)c32)nc1` is reported as 100% (cell-free assay; competition with immobilised ligand; 1 µM).
With `CN(C)C1CCN(CC#Cc2nn(C3CCCC3)c3nc(NCc4ccccc4)ncc23)C1` (centres unmarked) the inhibition was 2% (enzyme activity; inhibitor; FRET; 0.1 µM).
With `Cn1nc(C(=O)NCc2ccc(C(=O)O)cc2)cc1-c1ccc2[nH]ccc2c1` the remaining binding was 81% (cell-free assay; competition with immobilised ligand; 0.1 µM).
With `FC(F)c1nc2ccccc2n1-c1nc(N2CCOCC2)nc(N2CCOCC2)n1` the remaining activity was 85% (enzyme activity; inhibitor; 10 µM).
For `CS(=O)(=O)NCC[C@H](NC(=O)c1cncc2c1cnn2-c1ccc(F)cc1)c1ccnc(S(C)(=O)=O)c1`, the remaining binding was 100% (cell-free assay; competition with immobilised ligand; 1 µM).
With `N#CCCc1ccc2c(c1)-c1[nH]c3ccc([N+](=O)[O-])cc3c1CC(=O)N2` the remaining signal was 58% (cell-free assay; 0.5 µM).
`O=C(N1CCS(=O)(=O)CC1)N1C[C@H](c2ccc(OC(F)(F)F)cc2)C[C@H](c2nc(C3CC3)no2)C1` has a remaining binding of 100% (cell-free assay; competition with immobilised ligand; 1 µM).
The remaining signal of `O=C1Nc2ccc(Cl)cc2C1=Cc1cc(Cl)c(O)c(Cl)c1` is reported as 93.3% (cell-free assay; 0.5 µM).
For `CN(c1ncccc1CNc1nc(Nc2ccc3c(c2)CC(=O)N3)ncc1C(F)(F)F)S(C)(=O)=O`, the inhibition was 91.7% (enzyme activity; inhibitor; 1 µM).
`C=CC(=O)Nc1cc(Nc2nccc(Nc3cc(Cl)c(F)cc3C(C)(C)O)n2)c(OC)cc1N1CC[C@@H](N(C)C)C1` gave an inhibition of 14% (enzyme activity; inhibitor; 1 µM).
For `O=C(Nc1cnn(-c2csc(C(=O)NC3COC3)c2)c1)Nc1ccccc1Cl`, the remaining activity was 101% (enzyme activity; inhibitor; 5 µM).
For `Nc1nc(NC2CCCCC2)sc1C(=O)c1ccccc1`, the remaining activity was 91% (enzyme activity; inhibitor; 10 µM).
With `CNC(=O)c1cc(Oc2ccc(NC(=O)Nc3ccc(Cl)c(C(F)(F)F)c3)cc2)ccn1` the inhibition was 3% (enzyme activity; inhibitor; 0.3 µM).
For `CC(C)(C)c1nc(-c2cccc(NS(=O)(=O)c3c(F)cccc3F)c2F)c(-c2ccnc(N)n2)s1`, the remaining activity was 111% (enzyme activity; inhibitor; radiometric; 1 µM).
For `Cc1cnc(NC2CCOCC2)nc1-n1cnc(C(=O)NC(CN)c2cc(F)cc(Cl)c2)c1` (centres unmarked), the remaining activity was 94% (enzyme activity; inhibitor; radiometric; 1 µM).
With `FC(F)(F)Oc1cccc(-c2cnc3ccc(-c4ccncc4)nn23)c1` the activity vs control was 72% (enzyme activity; inhibitor; radiometric; 1 µM).
The remaining activity of `O=C(Nc1cnn(-c2csc(C(=O)NC3COC3)c2)c1)Nc1c(F)cccc1Cl` is reported as 90.3% (enzyme activity; inhibitor; 5 µM).
For `c1nc2c(Nc3ccc4c(c3)OCCO4)nc(Nc3ccc4c(c3)OCCO4)nc2[nH]1`, the activity vs control was 2% (enzyme activity; inhibitor; 10 µM).
